Test results as given in ChEMBL document CHEMBL4665633, “Cereblon versus VHL: Hijacking E3 ligases against each other using PROTACs” (Bioorg Med Chem, 2019).
Calls of active or inactive are those of the source. The calls are words filed in the database; no cut-off is given here.

What was measured:
Assay type in all cases: cell-based
[1] = target: T1, Protein cereblon/von Hippel-Lindau disease tumor suppressor (Homo sapiens, UniProt P40337+Q96SW2); assay: Protac activity at VHL/CRBN in HEK293 cells assessed as pVHL19 protein abundance at 1 uM after 24 hrs by Western blot analysis relative to DMSO
How it was run: (§1)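 HEK293 cells (DMEM, 10% FBS, penicillin/streptomycin, L-glutamine; 37 °C, 5% CO2; ≤30 passages) seeded at 1 × 10⁶ per well overnight, then treated with compound at 0.1% v/v final DMSO. Cells were lysed in RIPA with protease inhibitors and benzonase, then clarified. Equal Bradford-quantified protein was immunoblotted for CRBN/VHL. Bands were normalised to β-tubulin and expressed as % of mean 0.1% DMSO vehicle.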

[2] = target: T1, Protein cereblon/von Hippel-Lindau disease tumor suppressor; assay: Protac activity at VHL/CRBN in HEK293 cells assessed as pVHL30 protein abundance at 1 uM after 8 hrs by Western blot analysis relative to DMSO; how it was run: as §1
[3] = target: T1, Protein cereblon/von Hippel-Lindau disease tumor suppressor; assay: Protac activity at VHL/CRBN in HEK293 cells assessed as pVHL30 protein abundance at 1 uM after 12 hrs by Western blot analysis relative to DMSO; how it was run: as §1
[4] = target: T1, Protein cereblon/von Hippel-Lindau disease tumor suppressor; assay: Protac activity at VHL/CRBN in HEK293 cells assessed as pVHL30 protein abundance at 1 uM after 24 hrs by Western blot analysis relative to DMSO; how it was run: as §1
[5] = target: T1, Protein cereblon/von Hippel-Lindau disease tumor suppressor; assay: Protac activity at VHL/CRBN in HEK293 cells assessed as CRBN protein abundance at 1 uM after 24 hrs by Western blot analysis relative to DMSO; how it was run: as §1
[6] = target: T1, Protein cereblon/von Hippel-Lindau disease tumor suppressor; assay: Protac activity at VHL/CRBN in HEK293 cells assessed as pVHL19 protein abundance at 500 nM after 4 hrs by Western blot analysis relative to DMSO; how it was run: as §1
[7] = target: T1, Protein cereblon/von Hippel-Lindau disease tumor suppressor; assay: Protac activity at VHL/CRBN in HEK293 cells assessed as CRBN protein abundance at 10 nM after 4 hrs by Western blot analysis relative to DMSO; how it was run: as §1
[8] = target: T1, Protein cereblon/von Hippel-Lindau disease tumor suppressor; assay: Protac activity at VHL/CRBN in human HeLa cells assessed as pVHL19 protein abundance at 1 uM after 2 hrs by Western blot analysis relative to DMSO
How it was run: (§2)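 HeLa cells seeded overnight, then exposed to 1 µM compound (0.1% v/v DMSO final) over a time course. Cells were DPBS-washed and RIPA-lysed with protease inhibitors and benzonase; equal protein was loaded. Immunoblots for CRBN and VHL isoforms were quantified against β-tubulin and reported relative to the averaged 0.1% DMSO vehicle.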

[9] = target: T1, Protein cereblon/von Hippel-Lindau disease tumor suppressor; assay: Protac activity at VHL/CRBN in human HeLa cells assessed as pVHL19 protein abundance at 1 uM after 24 hrs by Western blot analysis relative to DMSO; how it was run: as §2
[10] = target: T1, Protein cereblon/von Hippel-Lindau disease tumor suppressor; assay: Protac activity at VHL/CRBN in human HeLa cells assessed as pVHL30 protein abundance at 1 uM after 2 hrs by Western blot analysis relative to DMSO; how it was run: as §2
[11] = target: T1, Protein cereblon/von Hippel-Lindau disease tumor suppressor; assay: Protac activity at VHL/CRBN in human HeLa cells assessed as pVHL30 protein abundance at 1 uM after 24 hrs by Western blot analysis relative to DMSO; how it was run: as §2
[12] = target: T1, Protein cereblon/von Hippel-Lindau disease tumor suppressor; assay: Protac activity at VHL/CRBN in human HeLa cells assessed as CRBN protein abundance at 1 uM after 1 hr by Western blot analysis relative to DMSO
How it was run: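 HeLa cells (DMEM, 10% FBS, penicillin/streptomycin, L-glutamine; 37 °C, 5% CO2) seeded at 5 × 10⁵ per well overnight, then treated in 0.1% v/v final DMSO. Cells were lysed in RIPA with protease inhibitors and benzonase, and equal protein was run on SDS-PAGE/nitrocellulose blots probed with anti-CRBN. Bands were normalised to β-tubulin and expressed relative to mean 0.1% DMSO vehicle.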

[13] = target: T1, Protein cereblon/von Hippel-Lindau disease tumor suppressor; assay: Protac activity at VHL/CRBN in human HeLa cells assessed as CRBN protein abundance at 1 uM after 8 hrs by Western blot analysis relative to DMSO; how it was run: as §2
[14] = target: T1, Protein cereblon/von Hippel-Lindau disease tumor suppressor; assay: Protac activity at VHL/CRBN in human HeLa cells assessed as pVHL19 protein abundance at 50 nM after 4 hrs by Western blot analysis relative to DMSO
How it was run: (§3)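 HeLa cells (5 × 10⁵, DMEM + 10% FBS, 37 °C, 5% CO₂, ≤30 passages) seeded overnight, then treated 4 h with compound at single or graded concentrations (0.1% v/v DMSO final). RIPA lysates equalised by Bradford; SDS-PAGE and anti-CRBN/anti-VHL immunoblots; bands normalised to β-tubulin and expressed as % of mean DMSO vehicle. DC₅₀ from fit of band intensity versus log[concentration].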

[15] = target: T1, Protein cereblon/von Hippel-Lindau disease tumor suppressor; assay: Protac activity at VHL/CRBN in human HeLa cells assessed as pVHL19 protein abundance at 1000 nM after 4 hrs by Western blot analysis relative to DMSO; how it was run: as §3
[16] = target: T1, Protein cereblon/von Hippel-Lindau disease tumor suppressor; assay: Protac activity at VHL/CRBN in human HeLa cells assessed as pVHL19 protein abundance at 5000 nM after 4 hrs by Western blot analysis relative to DMSO; how it was run: as §3
[17] = target: T1, Protein cereblon/von Hippel-Lindau disease tumor suppressor; assay: Protac activity at VHL/CRBN in human HeLa cells assessed as pVHL30 protein abundance at 500 nM after 4 hrs by Western blot analysis relative to DMSO; how it was run: as §3
[18] = target: T1, Protein cereblon/von Hippel-Lindau disease tumor suppressor; assay: Protac activity at VHL/CRBN in human HeLa cells assessed as pVHL30 protein abundance at 5000 nM after 4 hrs by Western blot analysis relative to DMSO; how it was run: as §3
[19] = target: T1, Protein cereblon/von Hippel-Lindau disease tumor suppressor; assay: Protac activity at VHL/CRBN in human HeLa cells assessed as pVHL30 protein abundance at 10000 nM after 4 hrs by Western blot analysis relative to DMSO; how it was run: as §3
[20] = target: T1, Protein cereblon/von Hippel-Lindau disease tumor suppressor; assay: Protac activity at VHL/CRBN in human HeLa cells assessed as CRBN protein abundance at 5 nM after 4 hrs by Western blot analysis relative to DMSO; how it was run: as §3
[21] = target: T1, Protein cereblon/von Hippel-Lindau disease tumor suppressor; assay: Protac activity at VHL/CRBN in human HeLa cells assessed as CRBN protein abundance at 1000 nM after 4 hrs by Western blot analysis relative to DMSO; how it was run: as §3
[22] = target: T1, Protein cereblon/von Hippel-Lindau disease tumor suppressor; assay: Protac activity at VHL/CRBN in human HeLa cells assessed as hook effect at > 1 uM
[23] = target: T1, Protein cereblon/von Hippel-Lindau disease tumor suppressor; assay: Protac activity at VHL/CRBN in human HeLa cells assessed as CRBN protein abundance at 10 nM after 4 hrs by Western blot analysis relative to DMSO; how it was run: as §3
[24] = target: T1, Protein cereblon/von Hippel-Lindau disease tumor suppressor; assay: Protac activity at VHL/CRBN in human HeLa cells assessed as reduction in CRBN protein level at 10 nM after 4 hrs by Western blot analysis
How it was run: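 HeLa cells (ATCC; DMEM, 10% FBS, pen/strep, L-glutamine; 37 °C, 5% CO2; ≤30 passages; mycoplasma-tested) are seeded at 5 × 10⁵ per well overnight, then treated for 4 h with 0.1% v/v DMSO final. Lysis is in RIPA with protease inhibitors and benzonase, and equal protein (Bradford) is loaded. CRBN is immunoblotted, normalized to β-tubulin and expressed as % of mean DMSO vehicle.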

[25] = target: T1, Protein cereblon/von Hippel-Lindau disease tumor suppressor; assay: Protac activity at VHL/CRBN in human HeLa cells assessed as induction of CRBN degradation at 10 nM after 4 hrs by Western blot analysis relative to control; how it was run: as §3
[26] = target: T1, Protein cereblon/von Hippel-Lindau disease tumor suppressor; assay: Protac activity at VHL/CRBN in human HeLa cells assessed as induction of CRBN degradation at 1 uM after 4 hrs by Western blot analysis relative to control; how it was run: as §3

T1 sequence (P40337 whole entry, looked up): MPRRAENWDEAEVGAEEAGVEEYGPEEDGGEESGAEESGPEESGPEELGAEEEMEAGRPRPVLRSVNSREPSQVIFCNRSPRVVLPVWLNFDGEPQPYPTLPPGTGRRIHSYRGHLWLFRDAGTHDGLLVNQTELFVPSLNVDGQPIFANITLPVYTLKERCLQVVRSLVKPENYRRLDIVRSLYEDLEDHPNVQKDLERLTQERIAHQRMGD
T1 sequence (Q96SW2 whole entry, looked up): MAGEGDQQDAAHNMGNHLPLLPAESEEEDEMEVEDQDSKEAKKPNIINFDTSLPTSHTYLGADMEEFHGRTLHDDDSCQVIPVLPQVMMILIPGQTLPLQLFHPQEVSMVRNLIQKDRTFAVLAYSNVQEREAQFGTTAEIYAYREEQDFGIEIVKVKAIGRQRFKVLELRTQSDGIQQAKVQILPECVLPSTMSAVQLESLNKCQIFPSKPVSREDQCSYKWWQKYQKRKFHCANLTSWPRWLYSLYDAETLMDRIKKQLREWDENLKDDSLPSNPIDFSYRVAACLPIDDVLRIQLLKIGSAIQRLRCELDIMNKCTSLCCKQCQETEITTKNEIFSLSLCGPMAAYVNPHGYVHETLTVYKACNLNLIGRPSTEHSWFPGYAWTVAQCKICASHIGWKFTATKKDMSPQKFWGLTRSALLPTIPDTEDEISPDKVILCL

Structure (SMILES): Cc1ncsc1-c1ccc(CNC(=O)[C@@H]2C[C@@H](O)CN2C(=O)[C@@H](NC(=O)COCCCCCOCCOCCCCCOCC(=O)NCCNc2cccc3c2C(=O)N(C2CCC(=O)NC2=O)C3=O)C(C)(C)C)cc1 (some centres not stated)
- Activity [1]: 101%
- Activity [2]: 101%
- Activity [3]: 113%
- Activity [4]: 101%
- Activity [5]: 6%
- Activity [6]: 113%
- Activity [7]: 113%
- Activity [8]: 95%
- Activity [9]: 100%
- Activity [10]: 89%
- Activity [11]: 97%
- Activity [12]: 57%
- Activity [13]: 15%
- Activity [14]: 95%
- Activity [15]: 110%
- Activity [16]: 115%
- Activity [17]: 83%
- Activity [18]: 143%
- Activity [19]: 142%
- Activity [20]: 85%
- Activity [21]: 25%
- Activity [22]: Active
- Activity [23]: 81%
- Activity [24]: inactive
- Activity [25]: 19%
- %max [26]: 75%
- Activity [26]: 64%
